# This excerpt belongs to a sample that is enriched for hits.
# PGC1a acetyl up: raises PGC1a acetylation signal in U2OS cells | U2OS PGC1a acetylation AlphaScreen, overnight | activation, % at 15.6 µM | 350,000 tested, 0.21% active;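 active = every replicate reaching activation of at least 50%, whatever the mean replicate activation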;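 note: hits raise the AlphaScreen acetylation signal above neutral controls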
#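 Test system: U2OS cells expressing flag-PGC1a plus GCN5; Amount: 7000 U2OS cells per well; Compound: single test concentration per compound; Incubation: compound overnight at 37 °C, each detection step 1 h RT; Signal: AlphaScreen lysate read.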
# Numbers stand for hits; i = inactive.
SMILES,PGC1a acetyl up
COc1ccc(S(=O)(=O)N2CCC(C(=O)N3CCC(C(N)=O)CC3)CC2)cc1Cl,i
N#Cc1c(-c2ccccc2)c(-c2ccccc2)nn(CC(=O)NNC(=O)Nc2ccc(Cl)cc2)c1=O,i
C=C1C(=O)[C@]23C[C@H]1CCC2[C@@]1(C)C(C[C@@H]3O)[C@](C)(C(=O)OC)CC[C@@H]1O (some centres undefined),i
O=c1oc(-c2ccccc2)nc2sc3c(c12)CCC3,i
CC1CCN(C(=O)COC(=O)c2ccc(Br)o2)CC1,i
Cc1ccc(C2CC2c2n[nH]c(=S)n2-c2ccc(Cl)cc2)cc1 (centres undefined),i
Cc1ccc(C)c(NC(=O)c2nnn(Cc3ccccc3)c2N)c1,i
COc1ccc(NC(=O)CN(C)C(=O)c2cnc(Cl)c(Cl)c2)cc1,i
O=C1CN(C(=O)Cn2ncc(Cl)c(Cl)c2=O)c2ccccc2N1,74
CC1=C(Cl)C2=NS(=O)(=O)CCN2C=C1Cl,i
CC(C)n1c(=S)[nH]c2cc(Cl)ccc21,i
Cc1ccc(S(=O)(=O)N(CC2CO2)c2ccccc2[N+](=O)[O-])cc1 (centres undefined),i
C/C(=N\NC(=O)CN1CCCCC1)c1ccccc1O,i
O=C(Nc1ccccc1)C1=C(c2ccccc2)S(=O)(=O)CCS1(=O)=O,103.8
CCc1nccn1S(=O)(=O)c1cc(C)c(OC)cc1C,i
COc1ccc(CCN2C(=O)c3[nH]nc(-c4ccccc4O)c3C2c2ccccc2)cc1OC (centres undefined),52.9
Cc1nnc(-c2ccccc2)c(=O)n1/N=C/c1c(O)ccc2ccccc12,i
CC(=O)Nc1nc(C)c(Oc2ccc(Cl)cc2)c(=O)[nH]1,i
CCOC(=O)C1=Nc2ccccc2C1=[N+]=[N-],i
COc1cc2nc(SCc3c(C)noc3C)n(CCC3=CCCCC3)c(=O)c2cc1OC,i
CCOc1ccc(S(=O)(=O)/N=C(/Nc2ccc(C(C)=O)cc2)c2ccccc2)cc1,66
N#Cc1cccc(-c2ccc([C@@H]3[C@@H]4CN(S(=O)(=O)c5ccc(-c6ccccc6)cc5)C[C@H]3N4)cc2)c1,i
C=CCn1c(SCc2c(C)noc2C)nc2ccccc2c1=O,74.0
N#Cc1ccsc1NC(=O)CSc1nnc(NC2CC2)s1,i
Cc1cc(NS(=O)(=O)c2ccc(NC(=O)CCCOc3ccccc3)cc2)no1,51.9
SMILES,PGC1a acetyl up
CCOc1ccc(C(C)=O)cc1N1C(=O)C2C3C=CC(C3=C(C)C)C2C1=O (centres undefined),i
CC(=NNC(=S)N1CCC1)c1ccccn1,190.1
O=C(NCc1cccc(Cl)c1)c1ccc(-n2ccnc2)c2ccoc12,51.6
O=C(O)c1ccc(N/N=C/C(Br)=C/c2ccccc2)cc1,54.0
CN1CCN(CCP(=O)(c2ccccc2)c2ccccc2)CC1,i
O=C(C[C@H]1CC[C@H](NC(=O)NC2CCCCC2)[C@H](CO)O1)NCc1ccc(Cl)cc1,i
CNC(=O)c1nnsc1S(=O)c1ccc(Cl)cc1 (centres undefined),117
C[C@H]1CN([C@@H](C)CO)S(=O)(=O)c2ccc(C3=CCCC3)cc2O[C@@H]1CN(C)C,i
Cc1ccc(NC(=S)c2ccncc2)cc1,66.3
CC(C)C(NC(=O)c1ccc(C(C)(C)C)cc1)C(=O)O (centres undefined),i
CC(C)(C)c1ccc(NC(=O)N2CCN(c3ccc([N+](=O)[O-])cn3)CC2)cc1,191.5
COc1ccc(S(=O)(=O)Nc2ccccc2C)cc1C(=O)N1CCOCC1,i
CCOc1ccc(NS(=O)(=O)c2ccc3c(c2)oc(=O)n3C)cc1,i
CCn1c(=O)c2c(cnn2C)c2ccccc21,i
CC1(Cc2ccc(Cl)s2)C(=O)Nc2c(Cl)ccc(Cl)c21 (centres undefined),65.3
COCCCNC(=O)c1ccc(CSCc2ccc(C)cc2)o1,i
O=C(Nc1nc2cc3c(cc2s1)OCCO3)c1ccncc1,i
O=C(NCC1CC1)Nc1ccccc1F,i
CCc1c(C)nc(N)nc1Cl,i
COc1ccc(CCNC(=O)c2ccc(Cl)cc2)cc1,81.1
O=C(Nc1c(F)cccc1F)c1ccc(-n2cncn2)nc1,53.5
O=c1[nH]c(/C=C/c2ccc([N+](=O)[O-])cc2)c([N+](=O)[O-])c(=O)[nH]1,i
CC(=O)c1ccc(Nc2cc(C)nc3ccc(C)cc23)cc1,i
O=C1C=C(c2cc3ccccc3s2)CCC1,58.2
CCCCCCCCCCCCS[C@H]1CS(=O)(=O)C[C@@H]1O,i
SMILES,PGC1a acetyl up
C[C@H]1CN([C@@H](C)CO)S(=O)(=O)c2ccc(-c3cncnc3)cc2O[C@H]1CN(C)C(=O)CN(C)C,i
O=C(Cn1ncc(Cl)c(Cl)c1=O)c1ccc(Cl)cc1,i
Cc1ccccc1-c1nc(SCc2ccccn2)c2c(=O)n(C)c(=O)n(C)c2n1,i
Nc1[nH]ncc1N=Nc1ccc(Cl)cc1,65.3
CCOC(=O)c1ccc(NC(=O)c2nc(S(=O)(=O)Cc3ccccc3)ncc2Cl)cc1,78
C=CCNc1nnc(SC2CC(=O)N(c3ccc(OC)cc3)C2=O)s1 (centres undefined),75
CCCn1c(=O)c2ccccc2n2c(SCc3c(C(=O)OCC)oc4ccccc34)nnc12,i
O=[N+]([O-])c1ccc(Oc2ccc(F)cc2)c2ccncc12,i
CCOC(=O)c1c(NC(=O)/C=C/C(=O)O)sc(C)c1-c1ccc(C(C)(C)C)cc1,i
O=C(O)c1cc(-c2ccc3c(c2)OCO3)nc2ccccc12,93.3
COc1ccc(CCNC(=O)C2CCN(C(=O)c3ccc(F)cc3)CC2)cc1OC,i
CCOC(=O)c1[nH]c(C)c(C(=O)Nc2cc(Cl)ccc2C)c1C,77.8
CCCCN=C1NC(=O)C(CC(=O)Nc2ccc(Cl)cc2)S1 (centres undefined),171.3
CCc1nnc(N/N=C/c2c(Cl)cccc2Cl)n1N,i
NC(=O)c1oc2ccccc2c1NC(=O)C1CC(=O)N(c2ccccc2)C1 (centres undefined),i
COc1cccc(N(C(=O)CCl)C(C(=O)NCCc2ccccc2)c2cccs2)c1 (centres undefined),i
O=C(Cc1ccc(Cl)cc1)Nc1ncccn1,i
CC(C)c1ccc(NC(=O)c2ccc3c(c2)CCN3S(C)(=O)=O)cc1,i
C#CCN(C[C@@H]1[C@@H](OC(=O)NC2CCCC2)[C@@H](OC(=O)NC2CCCC2)Cn2c(=O)ccc(=O)n21)S(=O)(=O)c1ccc(C)cc1,110.8
CC1CCCCC1NC(=O)C1CCN(C(=O)NC2CCCCC2)CC1 (centres undefined),i
CC1CN(S(=O)(=O)c2ccc(C(=O)NCCCn3ccnc3)cc2)CC(C)O1 (centres undefined),411
CCOC(=O)NC(=O)CSc1nnnn1-c1ccc(C)cc1,i

# Source: PubChem (Broad Institute)
